Experimental data: article PMC2811258 (Biochemistry, 2009)
pKd: −log10 of the molar value. Values joined by “and” are separate entries in the source; they are usually repeats but may differ in a detail not shown here. Identical values can stand only once. “Also recorded” adds a separate entry of the source. Like-named read-outs stand apart in the source and are kept apart here.

Assays:
[1] = target: TmP4; settings: read-out: Upper limit of Kd for the TmP4–TNP-ATP binding interaction; previous work; ref [2]; cited from earlier work
[2] = target: T1, TmCheA dimer (full-length T. maritima CheA) (Thermotoga maritima, UniProt Q56310); format: binding; settings: 4 °C
T1 sequence (Q56310 1-671): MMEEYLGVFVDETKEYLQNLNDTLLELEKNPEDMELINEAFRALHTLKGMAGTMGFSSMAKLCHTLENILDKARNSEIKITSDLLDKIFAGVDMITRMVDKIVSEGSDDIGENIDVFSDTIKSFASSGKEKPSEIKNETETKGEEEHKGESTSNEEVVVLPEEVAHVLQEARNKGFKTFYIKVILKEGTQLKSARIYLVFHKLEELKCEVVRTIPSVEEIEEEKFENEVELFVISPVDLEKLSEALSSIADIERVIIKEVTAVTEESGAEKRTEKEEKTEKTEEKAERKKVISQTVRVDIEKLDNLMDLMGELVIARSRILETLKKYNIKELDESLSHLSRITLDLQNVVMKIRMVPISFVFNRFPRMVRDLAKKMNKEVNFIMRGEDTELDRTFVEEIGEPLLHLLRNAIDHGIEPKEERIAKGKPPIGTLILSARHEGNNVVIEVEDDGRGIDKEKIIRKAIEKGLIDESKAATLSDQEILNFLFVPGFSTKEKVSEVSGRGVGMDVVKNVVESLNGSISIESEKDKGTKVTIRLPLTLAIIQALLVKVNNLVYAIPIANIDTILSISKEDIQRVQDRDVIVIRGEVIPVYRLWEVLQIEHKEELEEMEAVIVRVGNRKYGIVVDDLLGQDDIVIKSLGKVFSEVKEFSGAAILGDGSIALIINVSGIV

[3] = target: T2, TmP4 (isolated P4 domain of T. maritima CheA, monomer) (Thermotoga maritima, UniProt Q56310); assay: Fluorescence-monitored TNP-ATP binding titrations with TmP4; settings: 4 °C, Mg2+; λex 520 nm, emission 530–600 nm
T2 sequence (Q56310 356-540): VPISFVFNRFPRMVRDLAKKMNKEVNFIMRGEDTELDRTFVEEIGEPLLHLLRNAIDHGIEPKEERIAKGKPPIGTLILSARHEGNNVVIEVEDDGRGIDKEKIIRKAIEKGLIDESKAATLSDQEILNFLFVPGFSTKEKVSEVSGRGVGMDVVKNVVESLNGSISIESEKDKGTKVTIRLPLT

[4] = target: TmP4; settings: read-out: Kd^ATP for TmP4; chromatographic approach; ref [2]; cited from earlier work
[5] = target: T1, TmCheA dimer (full-length T. maritima CheA); assay: Competition binding between ATP and TNP-ATP for TmCheA binding sites; settings: 4 °C, Mg2+
In short: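 Competition titrations at 4 °C: TNP-ATP aliquots added to stirred full-length TmCheA (0.6 μM dimer) in TnM buffer (25 mM Tris, 0.5 mM EDTA, 10% glycerol, 25 mM NaCl, 50 mM K-glutamate, 20 mM MgCl2) containing 0, 2.34, 5.9, 11.9 or 23.4 mM ATP. Emission spectra (four-scan averages), background-corrected by mock titrations. At least two independent experiments averaged.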

[6] = without versus with 20 mM MgCl2

SMILES | pKd [1] | IMFC of T.AA.T complex ([2]; 20 mM MgCl2, 0.6 μM TmCheA dimer, two-site model) | IMFC of T.AA complex (IMFC site 1) ([2]; 20 mM MgCl2, TmCheA titrated with excess TNP nucleotide) | IMFC site 2 (second, low-affinity site) ([2]; Mg2+) | IMFC of T.AA complex from reverse stoichiometry titration ([2]; Mg2+, TmCheA added to 0.28 μM TNP-ATP) | IMFC of T.AA complex, absence of Mg2+ ([2]; no MgCl2, 20 mM Na2EDTA) | IMFC of T.AA.T complex, absence of Mg2+ ([2]; no MgCl2, 20 mM Na2EDTA) | Decrease of site 2 affinity in the absence of Mg2+ [2, 6] | Effect of Mg2+ removal on site 1 binding [2, 6] | pKd ([2]; Kd1^TNP (high-affinity site 1 of TmCheA dimer), Mg2+, forward and reverse titrations at low protein and ligand concentrations (0.002–0.003 μM)) | pKd ([2]; Kd1^TNP, titration of CheA with excess TNP-ATP, Mg2+, 0.003 μM TmCheA dimer, one-site binding model) | pKd ([2]; Kd1^TNP, titration of TNP-ATP with excess TmCheA, Mg2+, 0.002 μM TNP-ATP, one-site binding model) | Binding stoichiometry of high-affinity TNP-ATP binding to TmCheA dimer ([2]; reverse titration, 0.28 μM TNP-ATP, Mg2+) | IMFC (integrated molar fluorescence coefficient) of the TmP4 · TNP-ATP complex [3] | pKd [4] | Kd2^ATP/Kd1^ATP (affinity difference between the two sites) [5] | pKd ([5]; read-out: Kd1^ATP (high-affinity site of TmCheA dimer), effect of competitor ATP on apparent Kd1^TNP)
Nc1ncnc2c1ncn2[C@@H]1O[C@H](COP(=O)(O)OP(=O)(O)OP(=O)(O)O)[C@H]2OC3(O[C@H]21)C([N+](=O)[O-])=CC(=[N+]([O-])[O-])C=C3[N+](=O)[O-] (some centres unmarked) [TNP-ATP, 2′(3′)-O-(2,4,6-trinitrophenyl)adenosine 5′-triphosphate] | ≥ 8.00 | 9.5 × 10^6 cps/μM | 2.0 × 10^6 cps/μM | 7.5 × 10^6 cps/μM | ~2× 10^6 cps/μM and 2.0 × 10^6 cps/μM | 2.4 × 10^6 cps/μM | 8.9 × 10^6 cps/μM | 5 fold | insensitive to the presence or absence of Mg^2+ | ~8.80 and 8.80 | 8.74 | 8.85 | each TmCheA dimer can bind one molecule of TNP-ATP with high affinity; also recorded: one TNP-ATP per CheA dimer | 1.9 × 10^6 cps/μM | – | – | –
Nc1ncnc2c1ncn2[C@@H]1O[C@H](COP(=O)(O)OP(=O)(O)OP(=O)(O)O)[C@@H](O)[C@H]1O [ATP] | – | – | – | – | – | – | – | – | – | – | – | – | – | – | 4.82 | ~10^3 fold | ~5.22 and 5.22
